Measured values taken from ChEMBL document CHEMBL1135739, “Radiolabeled amino acids for tumor imaging with PET: radiosynthesis and biological evaluation of 2-amino-3-[18F]fluoro-2-methylpropanoic acid and 3-[18F]fluoro-2-methyl-2-(methylamino)propanoic acid” (J Med Chem, 2002).

How the values were obtained:
Rattus norvegicus [1] = organism: Rattus norvegicus; experiment: Radioactivity distribution in kidney of normal fischer rat after injection of [18F]fluoro-2-methylpropanoic acid after 30 min.; assay type: ADME, organism-based; details: in vivo, 0.5 h
Summary of the method: (§1)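 Normal male Fischer 344 rats (200–250 g), anesthetized with i.m. ketamine:xylazine (1:1), got ~85 μCi of tracer in 0.3 mL sterile water i.v. via tail-vein catheter. Groups of four were killed at 5, 30, 60 or 120 min. Tissues were weighed and gamma-counted against dose standards, and counts were decay-corrected to %ID/g. Results are mean ± standard error (n = 4), compared by one-way ANOVA.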

Rattus norvegicus [2] = organism: Rattus norvegicus; experiment: Radioactivity distribution in kidney of normal fischer rat after injection of [18F]fluoro-2-methylpropanoic acid after 5 min.; assay type: ADME, organism-based; details: in vivo
Summary of the method: (§2)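 Male Fischer 344 rats (200–250 g), fed ad libitum, anesthetized with intramuscular ketamine:xylazine (1:1, 0.1 mL/100 g). About 85 μCi tracer in 0.3 mL sterile water was given by tail-vein catheter. Groups of four were killed at 5, 30, 60 or 120 min. Tissues were weighed and gamma-counted against dose standards, decay-corrected, and expressed as %ID/g (mean ± standard error).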

Rattus norvegicus [3] = organism: Rattus norvegicus; experiment: Radioactivity distribution in kidney of normal fischer rat after injection of [18F]fluoro-2-methylpropanoic acid after 60 min.; assay type: ADME, organism-based; details: in vivo, 1 h; summary of the method: as §2
Rattus norvegicus [4] = organism: Rattus norvegicus; experiment: Radioactivity distribution in muscle of tumor-bearing fischer rat after injection of [18F]fluoro-2-methylpropanoic acid after 120 min; assay type: ADME, organism-based, Muscle tissue; details: in vivo, 2 h
Summary of the method: (§3)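 Male Fischer 344 rats carried intracranial 9L gliosarcoma, stereotactically implanted (4×10^4 cells) and used 17–19 days later. Awake, restrained animals received about 35 μCi tracer in 0.3 mL sterile water via the tail vein and were killed at 5, 60 or 120 min (n = 4–5). Tissues were weighed, gamma-counted, decay-corrected and reported as %ID/g ± standard error.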

Rattus norvegicus [5] = organism: Rattus norvegicus; experiment: Radioactivity distribution in muscle of tumor-bearing fischer rat after injection of [18F]-fluoro-2-methylpropanoic acid after 5 min; assay type: ADME, organism-based, Muscle tissue; details: in vivo; summary of the method: as §3
Rattus norvegicus [6] = organism: Rattus norvegicus; experiment: Radioactivity distribution in muscle of tumor-bearing fischer rat after injection of [18F]fluoro-2-methylpropanoic acid after 60 min; assay type: ADME, organism-based, Muscle tissue; details: in vivo, 1 h; summary of the method: as §3
Rattus norvegicus [7] = organism: Rattus norvegicus; experiment: Radioactivity distribution in blood of normal fischer rat after injection of [18F]fluoro-2-methylpropanoic acid after 30 min.; assay type: ADME, organism-based; details: in vivo, 0.5 h; summary of the method: as §1
Rattus norvegicus [8] = organism: Rattus norvegicus; experiment: Radioactivity distribution in brain of normal fischer rat after injection of [18F]fluoro-2-methylpropanoic acid after 60 min.; assay type: ADME, organism-based; details: in vivo, 1 h; summary of the method: as §1
Rattus norvegicus [9] = organism: Rattus norvegicus; experiment: Radioactivity distribution in spleen of normal fischer rat after injection of [18F]fluoro-2-methylpropanoic acid after 60 min.; assay type: ADME, organism-based; details: in vivo, 1 h
Summary of the method: (§4)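 Male Fischer 344 rats (200–250 g), fed ad libitum, under intramuscular ketamine:xylazine anesthesia, got ~85 μCi radiotracer in 0.3 mL sterile water by tail-vein catheter. Groups of four were killed at 5, 30, 60 or 120 min. Dissected tissues were weighed and gamma-counted with dose standards. Counts were decay-corrected and given as %ID/g, mean ± standard error. Tissues were compared by one-way ANOVA.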

Rattus norvegicus [10] = organism: Rattus norvegicus; experiment: Radioactivity distribution in spleen of tumor-bearing fischer rat after injection of [18F]fluoro-2-methylpropanoic acid after 120 min; assay type: ADME, organism-based; details: in vivo, 2 h
Summary of the method: (§5)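 Male Fischer rats had 4×10^4 9L gliosarcoma cells implanted stereotactically into the brain, 3 mm right of midline, 1 mm anterior to bregma, 5 mm deep. They were used 17–19 days later. Awake, restrained rats got ~35 μCi in 0.3 mL sterile water by tail vein and were killed at 5, 60 or 120 min. Tissues, tumor and contralateral brain were gamma-counted, decay-corrected, as %ID/g, mean ± SE, n = 4–5.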

Rattus norvegicus [11] = organism: Rattus norvegicus; experiment: Radioactivity distribution in spleen of tumor-bearing fischer rat after injection of [18F]fluoro-2-methylpropanoic acid after 5 min; assay type: ADME, organism-based; details: in vivo; summary of the method: as §5
Rattus norvegicus [12] = organism: Rattus norvegicus; experiment: Radioactivity distribution in pancreas of tumor-bearing fischer rat after injection of [18F]fluoro-2-methylpropanoic acid after 120 min; assay type: ADME, organism-based; details: in vivo, 2 h; summary of the method: as §3
Rattus norvegicus [13] = organism: Rattus norvegicus; experiment: Radioactivity distribution in spleen of normal fischer rat after injection of [18F]fluoro-2-methylpropanoic acid after 120 min.; assay type: ADME, organism-based; details: in vivo, 2 h; summary of the method: as §4
Rattus norvegicus [14] = organism: Rattus norvegicus; experiment: Radioactivity distribution in lung of normal fischer rat after injection of [18F]fluoro-2-methylpropanoic acid after 120 min.; assay type: ADME, organism-based; details: in vivo, 2 h; summary of the method: as §2
Rattus norvegicus [15] = organism: Rattus norvegicus; experiment: Radioactivity distribution in lung of normal fischer rat after injection of [18F]-fluoro-2-methylpropanoic acid after 60 min.; assay type: ADME, organism-based; details: in vivo, 1 h; summary of the method: as §2
Rattus norvegicus [16] = organism: Rattus norvegicus; experiment: Radioactivity distribution in lung of tumor-bearing fischer rat after injection of [18F]-fluoro-2-methylpropanoic acid after 120 min; assay type: ADME, organism-based; details: in vivo, 2 h; summary of the method: as §3
Rattus norvegicus [17] = organism: Rattus norvegicus; experiment: Radioactivity distribution in testis of tumor-bearing fischer rat after injection of [18F]fluoro-2-methylpropanoic acid after 120 min; assay type: ADME, organism-based; details: in vivo, 2 h; summary of the method: as §5
Rattus norvegicus [18] = organism: Rattus norvegicus; experiment: Radioactivity distribution in pancreas of normal fischer rat after injection of [18F]fluoro-2-methylpropanoic acid after 5 min.; assay type: ADME, organism-based; details: in vivo; summary of the method: as §2
Rattus norvegicus [19] = organism: Rattus norvegicus; experiment: Radioactivity distribution in pancreas of normal fischer rat after injection of [18F]fluoro-2-methylpropanoic acid after 60 min.; assay type: ADME, organism-based; details: in vivo, 1 h; summary of the method: as §2
Rattus norvegicus [20] = organism: Rattus norvegicus; experiment: Radioactivity distribution in muscle of normal fischer rat after injection of [18F]-fluoro-2-methylpropanoic acid after 60 min.; assay type: ADME, organism-based, Muscle tissue; details: in vivo, 1 h; summary of the method: as §2
Rattus norvegicus [21] = organism: Rattus norvegicus; experiment: Radioactivity distribution in testis of tumor-bearing fischer rat after injection of [18F]fluoro-2-methylpropanoic acid after 60 min; assay type: ADME, organism-based; details: in vivo, 1 h; summary of the method: as §5
Rattus norvegicus [22] = organism: Rattus norvegicus; experiment: Radioactivity distribution in lung of tumor-bearing fischer rat after injection of [18F]fluoro-2-methylpropanoic acid after 60 min; assay type: ADME, organism-based; details: in vivo, 1 h; summary of the method: as §3
Rattus norvegicus [23] = organism: Rattus norvegicus; experiment: Radioactivity distribution in bone of tumor-bearing fischer rat after injection of [18F]fluoro-2-methylpropanoic acid after 60 min; assay type: ADME, organism-based, Bone element; details: in vivo, 1 h
Summary of the method: (§6)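 Male Fischer 344 rats carried intracranial 9L gliosarcoma, implanted stereotactically (4×10^4 cells) and used 17–19 days later. Awake restrained rats got ~35 μCi of tracer in 0.3 mL sterile water by tail-vein injection and were killed at 5, 60 or 120 min. Tissues were weighed and gamma-counted, and counts were decay-corrected to %ID/g. Results are mean ± standard error; n = 4 at 5 and 120 min, n = 5 at 60 min.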

Rattus norvegicus [24] = organism: Rattus norvegicus; experiment: Radioactivity distribution in blood of normal fischer rat after injection of [18F]fluoro-2-methylpropanoic acid after 5 min.; assay type: ADME, organism-based; details: in vivo; summary of the method: as §1
Rattus norvegicus [25] = organism: Rattus norvegicus; experiment: Radioactivity distribution in blood of normal fischer rat after injection of [18F]fluoro-2-methylpropanoic acid after 60 min.; assay type: ADME, organism-based; details: in vivo, 1 h; summary of the method: as §1
Rattus norvegicus [26] = organism: Rattus norvegicus; experiment: Radioactivity distribution in blood of tumor-bearing fischer rat after injection of [18F]fluoro-2-methylpropanoic acid after 5 min; assay type: ADME, organism-based; details: in vivo; summary of the method: as §6
Rattus norvegicus [27] = organism: Rattus norvegicus; experiment: Radioactivity distribution in blood of tumor-bearing fischer rat after injection of [18F]fluoro-2-methylpropanoic acid after 60 min; assay type: ADME, organism-based; details: in vivo, 1 h; summary of the method: as §6
Rattus norvegicus [28] = organism: Rattus norvegicus; experiment: Radioactivity distribution in spleen of normal fischer rat after injection of [18F]fluoro-2-methylpropanoic acid after 30 min.; assay type: ADME, organism-based; details: in vivo, 0.5 h; summary of the method: as §4
Rattus norvegicus [29] = organism: Rattus norvegicus; experiment: Radioactivity distribution in liver of normal fischer rat after injection of [18F]-fluoro-2-methylpropanoic acid after 120 min.; assay type: ADME, organism-based; details: in vivo, 2 h; summary of the method: as §2
Rattus norvegicus [30] = organism: Rattus norvegicus; experiment: Radioactivity distribution in brain of tumor-bearing fischer rat after injection of [18F]fluoro-2-methylpropanoic acid after 120 min; assay type: ADME, organism-based; details: in vivo, 2 h; summary of the method: as §6
Rattus norvegicus [31] = organism: Rattus norvegicus; experiment: Radioactivity distribution in brain of tumor-bearing fischer rat after injection of [18F]fluoro-2-methylpropanoic acid after 5 min; assay type: ADME, organism-based; details: in vivo; summary of the method: as §6
Rattus norvegicus [32] = organism: Rattus norvegicus; experiment: Radioactivity distribution in brain of tumor-bearing fischer rat after injection of [18F]fluoro-2-methylpropanoic acid after 60 min; assay type: ADME, organism-based; details: in vivo, 1 h; summary of the method: as §6
Rattus norvegicus [33] = organism: Rattus norvegicus; experiment: Radioactivity distribution in tumor of tumor-bearing fischer rat after injection of [18F]fluoro-2-methylpropanoic acid after 5 min; assay type: ADME, organism-based; details: in vivo; summary of the method: as §5
Rattus norvegicus [34] = organism: Rattus norvegicus; experiment: Radioactivity distribution in blood of tumor-bearing fischer rat after injection of [18F]fluoro-2-methylpropanoic acid after 120 min; assay type: ADME, organism-based; details: in vivo, 2 h; summary of the method: as §6

CC(N)(C[18F])C(=O)O.Cl (centres undefined)
ID/g (Rattus norvegicus [1]): 5.59%
ID/g (Rattus norvegicus [2]): 6.36%
ID/g (Rattus norvegicus [3]): 4.74%
ID/g (Rattus norvegicus [4]): 0.21%
ID/g (Rattus norvegicus [5]): 0.39%
ID/g (Rattus norvegicus [6]): 0.31%
ID/g (Rattus norvegicus [7]): 0.25%
ID/g (Rattus norvegicus [8]): 0.06%
ID/g (Rattus norvegicus [9]): 0.5%
ID/g (Rattus norvegicus [10]): 0.32%
ID/g (Rattus norvegicus [11]): 0.72%
ID/g (Rattus norvegicus [12]): 1.42%
ID/g (Rattus norvegicus [13]): 0.33%
ID/g (Rattus norvegicus [14]): 0.37%
ID/g (Rattus norvegicus [15]): 0.44%
ID/g (Rattus norvegicus [16]): 0.24%
ID/g (Rattus norvegicus [17]): 0.11%
ID/g (Rattus norvegicus [18]): 3.46%
ID/g (Rattus norvegicus [19]): 2.95%
ID/g (Rattus norvegicus [20]): 0.26%
ID/g (Rattus norvegicus [21]): 0.14%
ID/g (Rattus norvegicus [22]): 0.38%
ID/g (Rattus norvegicus [23]): 0.25%
ID/g (Rattus norvegicus [24]): 0.53%
ID/g (Rattus norvegicus [25]): 0.22%
ID/g (Rattus norvegicus [26]): 0.72%
ID/g (Rattus norvegicus [27]): 0.26%
ID/g (Rattus norvegicus [28]): 0.54%
ID/g (Rattus norvegicus [29]): 0.48%
ID/g (Rattus norvegicus [30]): 0.05%
ID/g (Rattus norvegicus [31]): 0.035%
ID/g (Rattus norvegicus [32]): 0.054%
ID/g (Rattus norvegicus [33]): 0.91%
ID/g (Rattus norvegicus [34]): 0.16%
